Calls of active or inactive are those of the source. The rule behind the calls is not given here.
Experiments:
[1] = Growth inhibition of human […] cells after 48 hrs by SRB assay; format: functional
MCF7 [2] = assay: Cell cycle arrest in human MCF7 cells by accumulation at G2/M phase at 5 uM after 48 hrs by flow cytometry (Rvb=5.9%); format: functional
OVCAR-5 = assay: Growth inhibition of human OVCAR5 cells after 48 hrs by SRB assay; format: functional; conditions: OVCAR-5, 48 h
Method in brief: (§1)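 This is the NCI cell-line panel. Cells are exposed for 48 h to five concentrations in 10-fold serial dilution. Growth is read by the SRB protein assay, and GI₅₀ is calculated from log dose–response curves.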

PC-3 = assay: Growth inhibition of human PC3 cells after 48 hrs by SRB assay; format: functional; conditions: PC-3, 48 h; method in brief: as §1
UACC-257 = assay: Growth inhibition of human UACC257 cells after 48 hrs by SRB assay; format: functional; conditions: UACC-257, 48 h
Method in brief: (§2)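 NCI human tumor cell line panel. Cells exposed for 48 h to five concentrations in a 10-fold serial dilution. Growth inhibition read as total cell protein by sulforhodamine B staining. GI50 calculated from log dose–response curves.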

A10 = assay: Inhibition of tubulin in rat A10 cells assessed as thinning of microtubule network at 20 uM after 18 hrs by fluorescence microscopy; format: cell-based
Method in brief: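 A-10 cells plated on glass coverslips and treated with compound at varying concentrations for 18 h. After fixation, microtubules immunostained with a β-tubulin antibody (indirect immunofluorescence) and nuclei stained with DAPI. Read by fluorescence microscopy. Percentage of cellular microtubule loss estimated visually across the concentration range.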

U-251 = assay: Growth inhibition of human U251 cells after 48 hrs by SRB assay; format: functional; conditions: U-251, 48 h; method in brief: as §2
MCF7 [3] = assay: Cell cycle arrest in human MCF7 cells by accumulation at G2/M phase at 1 uM after 48 hrs by flow cytometry (Rvb=5.9%); format: functional
HUVEC = assay: Antiangiogenic activity in HUVEC cells assessed inhibition of tube formation at 1 uM after 16 hrs by tube formation assay; format: functional, cell-based; conditions: Homo sapiens
Method in brief: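 HUVEC cells (1 × 10⁵) are seeded onto a Matrigel surface and tube formation is scored after treatment.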

OVCAR-4 = assay: Growth inhibition of human OVCAR4 cells after 48 hrs by SRB assay; format: functional; conditions: OVCAR-4, 48 h; method in brief: as §1
SF-295 = assay: Growth inhibition of human SF295 cells after 48 hrs by SRB assay; format: functional; conditions: SF-295, 48 h; method in brief: as §1
M14 = assay: Growth inhibition of human M14 cells after 48 hrs by SRB assay; format: functional; conditions: M14, 48 h; method in brief: as §1
NCI-H23 = assay: Growth inhibition of human NCI-H23 cells after 48 hrs by SRB assay; format: functional; conditions: NCI-H23, 48 h
SF-539 = assay: Growth inhibition of human SF539 cells after 48 hrs by SRB assay; format: functional; conditions: SF-539, 48 h; method in brief: as §2
A498 = assay: Growth inhibition of human A498 cells after 48 hrs by SRB assay; format: functional; conditions: A498, 48 h; method in brief: as §1
OVCAR-8 = assay: Growth inhibition of human OVCAR8 cells after 48 hrs by SRB assay; format: functional; conditions: OVCAR-8, 48 h; method in brief: as §1
KM12 = assay: Growth inhibition of human KM12 cells after 48 hrs by SRB assay; format: functional; conditions: KM12, 48 h
[4] = Inhibition of tubulin polymerization by turbidimetry
Method in brief: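 Tubulin at 10 µM (1.0 mg/mL). Polymerization followed turbidimetrically at 350 nm in temperature-controlled spectrophotometers.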

BT-549 = assay: Growth inhibition of human BT549 cells after 48 hrs by SRB assay; format: functional; conditions: BT-549, 48 h; method in brief: as §1
MCF7 [5] = assay: Cell cycle arrest in human MCF7 cells by accumulation at G2/M phase at 0.1 uM after 48 hrs by flow cytometry (Rvb=5.9%); format: functional
NCI-H460 = assay: Growth inhibition of human NCI-H460 cells after 48 hrs by SRB assay; format: functional; conditions: NCI-H460, 48 h
SNB-19 = assay: Growth inhibition of human SNB19 cells after 48 hrs by SRB assay; format: functional; conditions: SNB-19, 48 h; method in brief: as §2
SN12C = assay: Growth inhibition of human SN12C cells after 48 hrs by SRB assay; format: functional; method in brief: as §2
HCT-116 = assay: Growth inhibition of human HCT116 cells after 48 hrs by SRB assay; format: functional; conditions: HCT-116, 48 h
HOP-92 = assay: Growth inhibition of human HOP92 cells after 48 hrs by SRB assay; format: functional; conditions: HOP-92, 48 h
HOP-62 = assay: Growth inhibition of human HOP62 cells after 48 hrs by SRB assay; format: functional; conditions: HOP-62, 48 h
SW-620 = assay: Growth inhibition of human SW620 cells after 48 hrs by SRB assay; format: functional; conditions: SW-620, 48 h; method in brief: as §2
[6] = Growth inhibition of human Hs 578T cells after 48 hrs by SRB assay; format: functional; method in brief: as §1
[7] = Displacement of [3H]colchicine from tubulin at 5 uM by DEAE-cellulose filter method
MCF7 [8] = assay: Cell cycle arrest in human MCF7 cells by accumulation at G2/M phase at 10 uM after 48 hrs by flow cytometry (Rvb=5.9%); format: functional
SR = assay: Growth inhibition of human SR cells after 48 hrs by SRB assay; format: functional; method in brief: as §2
LOX IMVI = assay: Growth inhibition of human LOXIMVI cells after 48 hrs by SRB assay; format: functional; method in brief: as §1
Aorta = assay: Antiangiogenic activity in rat aortic rings assessed inhibition of sprouts formation at 5 uM after 6 days by aortic ring assay; format: functional, tissue-based

- GI50 (OVCAR-5): 1810 nM
- GI50 (PC-3): 250 nM
- GI50 (U-251): 25 nM
- GI50 (OVCAR-4): 2060 nM
- GI50 (NCI-H23): 140 nM
- GI50 (OVCAR-8): 300 nM
- IC50 [4]: 31000 nM
- GI50 (BT-549): 21 nM
- GI50 (NCI-H460): 28 nM
- GI50 (HCT-116): 370 nM
- GI50 (SW-620): 37 nM
- inhibition [7]: 4.4%
SMILES: COc1ccc(/C=C/C(=O)c2cc(OC)c(OC)c(OC)c2)cc1B(O)O
- GI50 [1]: 1120 nM
- Activity (MCF7 [2]): 7.4%
- GI50 (UACC-257): 4410 nM
- Activity (A10): Active
- Activity (MCF7 [3]): 7.1%
- inhibition (HUVEC): Active
- GI50 (SF-295): 2730 nM
- GI50 (M14): 1190 nM
- GI50 (SF-539): 35 nM
- GI50 (A498): 4760 nM
- GI50 (KM12): 15400 nM
- Activity (MCF7 [5]): 6.4%
- GI50 (SNB-19): < 10 nM
- GI50 (SN12C): 460 nM
- GI50 (HOP-92): 380 nM
- GI50 (HOP-62): 98 nM
- GI50 [6]: 46 nM
- Activity (MCF7 [8]): 14%
- GI50 (SR): 2180 nM
- GI50 (LOX IMVI): 60 nM
- inhibition (Aorta): Active
